Compound activity from PubChem.
CHT allo act – CHT positive allosteric modulators, primary screen, cell-based, membrane potential dye, choline EC20. High affinity choline transporter 1 (Homo sapiens), Q9GZV3. CHT-expressing cells; active compounds read high; LV-AA mutant CHT in HEK293 cells. B-score at 10 µM. 0.49% of 310,000 active;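 active means initial fluorescence not abnormally high and integrated response B-score, plate-corrected, over 3 SD above library mean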
NR2E3 ag-1 – NR2E3 agonists in two-hybrid cells, primary screen, cell-based, luminescence, CHO-S, Gal4-NCOR/VP16-NR2E3; 0.35% of 360,000 active; Photoreceptor-specific nuclear receptor (Homo sapiens), Q9Y5X4; inhibition of corepressor binding, % at 3.98 µM; luciferase;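 active means inhibition above the mean of all tested compounds plus 3 SD, cut at about 70% in these data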;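 further: 0% = DMSO with NR2E3 transfected cells and 100% = cells lacking NR2E3 construct; higher means lower luciferase signal from less NR2E3 corepressor binding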
Target sequence (Q9Y5X4 whole entry, looked up, the tested form may be a part): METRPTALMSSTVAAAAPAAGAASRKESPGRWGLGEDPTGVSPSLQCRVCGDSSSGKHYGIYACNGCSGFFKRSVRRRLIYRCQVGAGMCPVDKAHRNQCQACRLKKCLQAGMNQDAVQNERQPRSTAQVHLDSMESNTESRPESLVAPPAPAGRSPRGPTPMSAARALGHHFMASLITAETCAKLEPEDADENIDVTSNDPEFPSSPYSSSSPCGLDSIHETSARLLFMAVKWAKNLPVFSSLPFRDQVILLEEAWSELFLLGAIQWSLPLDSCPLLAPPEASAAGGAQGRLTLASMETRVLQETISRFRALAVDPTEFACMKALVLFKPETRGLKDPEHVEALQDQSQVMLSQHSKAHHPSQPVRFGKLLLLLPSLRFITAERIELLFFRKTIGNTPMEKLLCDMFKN
CHT block – inhibitors of human choline transporter CHT; High affinity choline transporter 1 (Homo sapiens), Q9GZV3; 0.86% of 310,000 active; CHT-expressing cells, membrane potential dye, choline response; active compounds read low; B-score at 10 µM;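 active means B-score over 3 SD under the library average, and starting fluorescence ratio not unusually high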;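 further: choline stimulus applied at its EC90 after an EC20 pre-addition; B-score computed on integrated fluorescence ratio after choline addition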
NR2F2 inh – NR2F2 transcriptional activity inhibitors, primary screen, cell-based, luciferase reporter, HEK293T, luminescence; COUP transcription factor 2 (Homo sapiens), P24468; HEK293T NGFI-A luciferase reporter; inhibition, % at 8.6 µM; 0.7% of 370,000 active;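 active means inhibition above a per-plate cutoff, mean inhibition of test wells between control levels plus 3 SD, cut at about 38% in these data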;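 further: cells cotransfected with COUP-TFII expression vector driving the NGFI-A reporter; 0% = median of COUP-TF2 test wells and 100% = reporter-only cells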
GalR3 antagonist – GalR3 antagonists in HEK293 cells, primary screen, cell-based, fluorescence readout; inhibition, % at 3 µM; AID 651719, 2012; HEK293 GalR3-CNG cAMP membrane potential fluorescence; galR3 body fused to GalR1 C-terminus; Galanin receptor type 3 (Homo sapiens), O60755; 0.44% of 360,000 active;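 active means inhibition above the screen-wide average plus 3 SD, cut at about 13% in these data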;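 further: forskolin and galanin both at EC90 stimulate the cells; cAMP rise reported by CNG channel membrane potential dye signal; 0% = forskolin plus galanin with DMSO and 100% = forskolin alone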
Target sequence (O60755 1-299 limits assumed): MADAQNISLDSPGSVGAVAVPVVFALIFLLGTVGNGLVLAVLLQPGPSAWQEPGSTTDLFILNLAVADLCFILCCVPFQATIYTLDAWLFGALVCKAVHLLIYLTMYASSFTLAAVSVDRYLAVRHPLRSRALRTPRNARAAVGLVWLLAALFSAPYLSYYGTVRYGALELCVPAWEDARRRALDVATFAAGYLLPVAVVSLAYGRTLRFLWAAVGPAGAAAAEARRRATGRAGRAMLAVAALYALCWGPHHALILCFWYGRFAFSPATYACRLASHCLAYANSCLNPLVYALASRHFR
NR2E3 ag-2 – inhibitors of NR2E3-RetCOR corepressor binding, primary screen, NR2E3 agonist project, biochemical, TR-FRET, GST-NR2E3, biotin-RetCOR; inhibition of corepressor binding, % at 4.78 µM; 0.12% of 320,000 active; Photoreceptor-specific nuclear receptor (Homo sapiens), Q9Y5X4; AID 2300, 2010; 1536-well;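 active means percent inhibition above the cutoff of mean plus 3 SD of all tested compounds, set per screening campaign, cut at about 20% in these data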;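 further: 0% = DMSO wells and 100% = biotin wells as full block of FRET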
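System: GST-tagged NR2E3 plus biotinylated RetCOR corepressor; Buffer or medium: pH 7.5 Tris-based buffer; Probe or stimulus: RetCOR corepressor, biotinylated, 7 nM; Doses: compound at 4.8 µM, single dose; Schedule: 5 h incubation at 4 °C; Technique: time-resolved FRET; Evaluation: percent inhibition of TR-FRET ratio; Replication: one well per compound, singlicate testing.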
NR2E3 ag conf – NR2E3 agonist confirmation in cells, cell-based, luminescence, CHO-S two-hybrid; shares compounds with NR2E3 ag-1; CHO-S mammalian two-hybrid NR2E3-NCOR, luciferase luminescence; inhibition, % at 3.98 µM; 51% of 2,300 active;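 active means average inhibition above a cutoff equal to the mean inhibition of all tested compounds plus one SD, cut at about 70% in these data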;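 further: 0% = DMSO in NR2E3 cells and 100% = DMSO in cells lacking NR2E3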
GAL4-VP16 luc – GAL4-VP16 reporter modulators, confirmation, counter-screen for NR2E3 agonist project, cell-based, luminescence, CHO-S, high throughput | AID 624379, 2012 | 29% of 2,300 active | shares compounds with NR2E3 ag-1 | CHO-S GAL4-VP16 luciferase reporter | inhibition, % at 3.98 µM;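 active means mean inhibition above a cutoff equal to the average over all tested compounds plus one standard deviation, cut at about 70% in these data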;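 further: luciferase from a UAS reporter driven by GAL4-VP16 transactivation; 0% = DMSO with VP16-transfected cells and 100% = DMSO with cells lacking VP16; higher means less reporter light so more repression of VP16 activity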
GalR3 conf – GalR3 antagonist hit confirmation, cell-based, fluorescence, triplicate; shares compounds with GalR3 antagonist; inhibition, % at 3 µM; 59% of 1,600 active; AID 652245, 2013; HEK293 GalR3 CNG cAMP biosensor, membrane potential fluorescence; galR3 fused to GalR1 carboxy tail; challenged with forskolin and galanin at EC90;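 active means inhibition above the primary screen's cutoff, the mean inhibition of all screened compounds plus 3 SD, cut at about 13% in these data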;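 further: 0% = forskolin plus galanin and 100% = forskolin alone with DMSO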
CNG parental – nonspecific cAMP agonists in parental HEK-CNG cells, counter-screen for GalR3 antagonist project, cell-based, fluorescence, high throughput. shares compounds with GalR3 antagonist. AID 652268, 2013. 10% of 1,600 active. HEK293-CNG parental cells, cAMP membrane potential fluorescence; normalised: DMSO wells 0%, forskolin wells 100%. activation, % at 3 µM; in the data active means activation above about 1.3%
VP16 Luc counter – Gal4-VP16 luciferase reporter inhibitors, counter-screen for COUP-TFII antagonist project, cell-based, luminescence, HEK293. shares compounds with NR2F2 inh. inhibition, % at 8.5 µM. 25% of 2,500 active. AID 687007, 2013; in the data active means inhibition above about 13%
NR2F2 inh conf – NR2F2 transcriptional activity inhibitors, confirmation, cell-based, luciferase reporter, HEK293, triplicate; HEK293 NGFI-A luciferase reporter, luminescence; shares compounds with NR2F2 inh; inhibition, % at 8.5 µM; 45% of 2,500 active;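 active means mean inhibition over three repeats above a set limit taken from the earlier primary screen, cut at about 38% in these data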;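 further: 100% = cells given the luciferase reporter alone without the COUP-TF2 vector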
Active calls of the source: *. A selection: hits, their analogues and other compounds. The true share with any hit is near 2.3%.

Results for C=CC(=O)NC1CCCCN(CC)C1=O (stereo not given) ?
NR2F2 inh: 3

What do the screens show for `COc1ccc(CCNc2ncnc3sccc23)cc1OC`?
CHT allo act: inactive; NR2E3 ag-1: 90*; CHT block: inactive; NR2F2 inh: 74*; GalR3 antagonist: 73*; NR2E3 ag-2: -4; NR2E3 ag conf: 98*; GAL4-VP16 luc: 90*; GalR3 conf: 129*; CNG parental: 0; VP16 Luc counter: 10; NR2F2 inh conf: 77*

What do the screens show for `Cc1cc(Nc2ccccc2)nc(NCc2ccccc2)n1`?
CHT allo act: inactive; NR2E3 ag-1: 88*; CHT block: inactive; NR2F2 inh: 38*; GalR3 antagonist: -12; NR2E3 ag-2: 1; NR2E3 ag conf: 96*; GAL4-VP16 luc: 81*; VP16 Luc counter: -5; NR2F2 inh conf: 21

What do the screens show for `O=C(Nc1ccc2c(c1)OCCO2)NC1CCCCC1`?
CHT allo act: inactive; NR2E3 ag-1: -126; CHT block: inactive; NR2F2 inh: -36; NR2E3 ag-2: -1; GalR3 conf: 0; CNG parental: 1

What do the screens show for `O=C(C[n+]1ccccc1)c1ccc(-c2ccccc2)cc1`?
CHT allo act: inactive; NR2E3 ag-1: 12; CHT block: inactive; NR2F2 inh: -5; GalR3 antagonist: -4; NR2E3 ag-2: 0

How did Cc1cc(-c2n[nH]c(=S)n2N=Cc2cc(Br)ccc2F)n[nH]1 do in these assays?
NR2F2 inh: -10

What do the screens show for `CCn1c2ccccc2c2cc(NC(=O)c3cc(OC)cc(OC)c3)ccc21`?
CHT allo act: inactive; NR2E3 ag-1: 51; CHT block: inactive; NR2F2 inh: -14; GalR3 antagonist: 3; NR2E3 ag-2: 3; NR2E3 ag conf: -4; GAL4-VP16 luc: 9

How did Cc1cc(C)nc(/N=C(\N)Nc2ccc(OCCC(C)C)cc2)n1 do in these assays?
CHT allo act: inactive; NR2E3 ag-1: 53; CHT block: inactive; NR2F2 inh: 58*; GalR3 antagonist: 45*; NR2E3 ag-2: 3; NR2E3 ag conf: 70; GAL4-VP16 luc: 58; GalR3 conf: 30*; CNG parental: 6.2*; VP16 Luc counter: 18*; NR2F2 inh conf: 38*

How did O=S(=O)(c1ccccc1)N1CCC(O)(CSc2ccc(Cl)cc2)CC1 do in these assays?
CHT allo act: inactive; NR2E3 ag-1: 78*; CHT block: inactive; NR2F2 inh: 54*; GalR3 antagonist: 93*; NR2E3 ag-2: 1; NR2E3 ag conf: 95*; GAL4-VP16 luc: 79*; GalR3 conf: 108*; CNG parental: -1; VP16 Luc counter: 5; NR2F2 inh conf: 37

What do the screens show for `CC(C)(C)c1ccc(/C=N/Nc2ccc(C(=O)O)cc2)cc1`?
CHT allo act: inactive; NR2E3 ag-1: 50; CHT block: inactive; NR2F2 inh: 70*; GalR3 antagonist: -4; NR2E3 ag-2: 0; NR2E3 ag conf: 65; GAL4-VP16 luc: -33; VP16 Luc counter: -22; NR2F2 inh conf: 69*

How did COC(=O)c1ccc(N2CCN(CC(=O)c3ccc(-c4ccccc4)cc3)CC2)c([N+](=O)[O-])c1 do in these assays?
CHT allo act: inactive; NR2E3 ag-1: -79; CHT block: inactive; NR2F2 inh: -6; NR2E3 ag-2: 5; GalR3 conf: 7; CNG parental: 0

Results for Cc1ccc(CNC(=O)c2cc3c(C)nc4ccccc4c3o2)cc1 ?
CHT allo act: inactive; NR2E3 ag-1: 86*; CHT block: inactive; NR2F2 inh: 48*; NR2E3 ag-2: -1; NR2E3 ag conf: 93*; GAL4-VP16 luc: 78*; VP16 Luc counter: 3; NR2F2 inh conf: 25

Results for Cc1c[nH]c2cccc(-c3cccc4ccccc34)c12 ?
NR2F2 inh: -4

How did Cc1ccc2c(c1)nnn2C1CCN(S(=O)(=O)c2ccc(C(=O)N3C(C)CCCC3C)cc2)CC1 (stereo not given) do in these assays?
CHT allo act: inactive; NR2E3 ag-1: 71*; CHT block: inactive; NR2F2 inh: 42*; GalR3 antagonist: -2; NR2E3 ag-2: -1; NR2E3 ag conf: 89*; GAL4-VP16 luc: 71*; VP16 Luc counter: 8; NR2F2 inh conf: 55*

Results for COc1ccc(NS(=O)(=O)c2ccc(-n3cnnn3)cc2)cc1OC ?
CHT allo act: inactive; NR2E3 ag-1: 61; CHT block: inactive; NR2F2 inh: 12; GalR3 antagonist: -2; NR2E3 ag-2: -2; NR2E3 ag conf: -5; GAL4-VP16 luc: 5

What do the screens show for `COc1ccccc1NC(=O)CSc1nnnn1-c1ccc2c(c1)OCO2`?
CHT allo act: inactive; NR2E3 ag-1: 69; CHT block: inactive; NR2F2 inh: 15; GalR3 antagonist: -3; NR2E3 ag-2: -1; NR2E3 ag conf: 64; GAL4-VP16 luc: 9

Results for NC(=O)c1nnn(Cc2cc(Cl)c(C(=O)c3ccc(Cl)cc3)c(Cl)c2)c1N ?
NR2E3 ag-1: 91*; NR2F2 inh: 55*; GalR3 antagonist: 97*; NR2E3 ag conf: 96*; GAL4-VP16 luc: 82*; GalR3 conf: 120*; CNG parental: -1; VP16 Luc counter: 5; NR2F2 inh conf: 54*

What do the screens show for `CCOC(=O)C1(Cc2ccc(Cl)cc2)CCN(C(C)Cc2ccc(O)c(OC)c2)CC1` (stereo not given)?
CHT allo act: inactive; NR2E3 ag-1: 64; CHT block: inactive; NR2F2 inh: 53*; GalR3 antagonist: -12; NR2E3 ag-2: 6; NR2E3 ag conf: 86*; GAL4-VP16 luc: 75*; VP16 Luc counter: 2; NR2F2 inh conf: 16
